The source made the active and inactive calls. No cut-off for these calls is given here.
Assays:
Candida albicans = assay: Antifungal activity against Candida albicans ATCC 10231 assessed as concentration required to inhibit fungal growth after 24 hrs by TLC assay; type: functional
Summary of the method: (§1)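 Direct TLC bioautography: compound amounts from 50 to 1.56 μg applied to precoated TLC plates, overlaid with Mueller Hinton or Sabouraud agar inoculated with microorganism suspension (10⁵ cfu mL⁻¹). Plates incubated 24 h at 37 °C, then stained with aqueous 2,3,5-triphenyltetrazolium chloride (1 mg mL⁻¹). The lowest amount giving an inhibition zone was recorded; <50 μg counted active. Triplicate.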

Saccharomyces cerevisiae = assay: Antifungal activity against Saccharomyces cerevisiae ATCC 2601 assessed as concentration required to inhibit fungal growth after 24 hrs by TLC assay; type: functional; summary of the method: as §1
Klebsiella pneumoniae [1] = assay: Antibacterial activity against Klebsiella pneumoniae ATCC 10031 assessed as concentration required to inhibit bacterial growth after 24 hrs by TLC assay; type: functional; summary of the method: as §1
[2] = (§2) Antibacterial activity against Salmonella Setubal ATCC 19196 assessed as growth inhibition at 50 to 1.56 ug after 24 hrs by TLC assay; type: functional, Salmonella enterica subsp. enterica serovar Setubal; summary of the method: as §1
Cryptococcus neoformans = assay: Antifungal activity against Cryptococcus neoformans ATCC 28952 assessed as concentration required to inhibit fungal growth after 24 hrs by TLC assay; type: functional; summary of the method: as §1
Escherichia coli [3] = assay: Antibacterial activity against Escherichia coli ATCC 11103 assessed as growth inhibition at 50 to 1.56 ug after 24 hrs by TLC assay; type: functional; summary of the method: as §1
[4] = Antibacterial activity against Salmonella Setubal ATCC 19196 assessed as concentration required to inhibit bacterial growth after 24 hrs by TLC assay; type: functional, Salmonella enterica subsp. enterica serovar Setubal; summary of the method: as §1
Candida tropicalis = assay: Antifungal activity against Candida tropicalis ATCC 750 assessed as concentration required to inhibit fungal growth after 24 hrs by TLC assay; type: functional; summary of the method: as §1
[5] = test system: Staphylococcus epidermidis; assay: Antibacterial activity against Staphylococcus epidermidis ATCC 12228 assessed as growth inhibition at 50 to 1.56 ug after 24 hrs by TLC assay; type: functional; summary of the method: as §1
Kocuria rhizophila [6] = assay: Antibacterial activity against Micrococcus luteus ATCC 9341 assessed as growth inhibition at 50 to 1.56 ug after 24 hrs by TLC assay; type: functional; summary of the method: as §1
[7] = test system: Staphylococcus epidermidis; assay: Antibacterial activity against Staphylococcus epidermidis ATCC 12228 assessed as concentration required to inhibit bacterial growth after 24 hrs by TLC assay; type: functional; summary of the method: as §1
Staphylococcus aureus [8] = assay: Antibacterial activity against Staphylococcus aureus ATCC 6538p assessed as concentration required to inhibit bacterial growth after 24 hrs by TLC assay; type: functional; summary of the method: as §1
Klebsiella pneumoniae [9] = assay: Antibacterial activity against Klebsiella pneumoniae ATCC 10031 assessed as growth inhibition at 50 to 1.56 ug after 24 hrs by TLC assay; type: functional; summary of the method: as §1
Escherichia coli [10] = assay: Antibacterial activity against Escherichia coli ATCC 11103 assessed as concentration required to inhibit bacterial growth after 24 hrs by TLC assay; type: functional; summary of the method: as §1
Kocuria rhizophila [11] = assay: Antibacterial activity against Micrococcus luteus ATCC 9341 assessed as concentration required to inhibit bacterial growth after 24 hrs by TLC assay; type: functional; summary of the method: as §1
Staphylococcus aureus [12] = assay: Antibacterial activity against Staphylococcus aureus ATCC 6538p assessed as growth inhibition at 50 to 1.56 ug after 24 hrs by TLC assay; type: functional; summary of the method: as §1
Candida dubliniensis = assay: Antifungal activity against Candida dubliniensis SM 26 clinical isolate assessed as concentration required to inhibit fungal growth after 24 hrs by TLC assay; type: functional; summary of the method: as §1
[13] = test system: Salmonella enterica subsp. enterica serovar Setubal; assay: as §2; type: functional; summary of the method: as §1

Row | SMILES | Activity (Candida albicans) [µg] | Activity (Saccharomyces cerevisiae) [µg] | Activity (Klebsiella pneumoniae [1]) [µg] | Activity (Cryptococcus neoformans) [µg] | Activity [4] [µg] | Activity (Candida tropicalis) [µg] | Activity [7] [µg] | Activity (Staphylococcus aureus [8]) [µg] | Activity (Escherichia coli [10]) [µg] | Activity (Kocuria rhizophila [11]) [µg] | Activity (Candida dubliniensis) [µg] | also measured
1 | CC[C@H](C)[C@H](NC(=O)[C@@H](NC(=O)[C@H](CC(C)C)N(C)C)[C@@H](Oc1ccc(C=O)cc1)c1ccccc1)C(=O)OC | <50 | <50 | <50 | <50 | <50 | <50 | <50 | <50 | <50 | <50 | <50 | Activity [2]: <50 µg; Activity (Escherichia coli [3]): <50 µg; Activity [5]: <50 µg; Activity (Kocuria rhizophila [6]): <50 µg; Activity (Klebsiella pneumoniae [9]): <50 µg; Activity (Staphylococcus aureus [12]): <50 µg
2 | CC[C@H](C)[C@H](NC(=O)[C@H](NC(=O)[C@H](CC(C)C)N(C)C)[C@H](Oc1ccc(C=O)cc1)c1ccccc1)C(=O)OC | <50 | <50 | <50 | <50 | <50 | <50 | <50 | <50 | <50 | <50 | <50 | growth inhibition (GI) [13]: inactive; growth inhibition (GI) (Escherichia coli [3]): inactive; growth inhibition (GI) [5]: inactive; growth inhibition (GI) (Kocuria rhizophila [6]): inactive; growth inhibition (GI) (Klebsiella pneumoniae [9]): inactive; growth inhibition (GI) (Staphylococcus aureus [12]): inactive
3 | CC[C@H](C)[C@H](NC(=O)[C@H](NC(=O)[C@H](CC(C)C)NC(=O)OCc1ccccc1)[C@@H](O)c1ccccc1)C(=O)OC (mixture of isomers) | <50 | <50 | <50 | <50 | <50 | <50 | <50 | <50 | <50 | <50 | <50 | 
4 | COC(=O)[C@H](Cc1ccccc1)NC(=O)[C@H](NC(=O)[C@@H](N)CC(C)C)[C@@H](O)c1ccccc1 (mixture of isomers) | <50 | <50 | <50 | <50 | <50 | <50 | 3.1 | <50 | 12.5 | <50 | <50 | 
5 | COC(=O)[C@H](CC(C)C)NC(=O)[C@H](NC(=O)[C@H](CC(C)C)N(C)C)[C@@H](O)c1ccccc1 (mixture of isomers) | <50 | <50 | <50 | <50 | <50 | <50 | <50 | <50 | <50 | <50 | <50 | 
6 | CC[C@H](C)[C@H](NC(=O)[C@H](NC(=O)[C@H](CC(C)C)N(C)C)[C@@H](O)c1ccccc1)C(=O)OC (mixture of isomers) | <50 | <50 | <50 | <50 | <50 | <50 | <50 | <50 | <50 | <50 | <50 | 
7 | COC(=O)[C@H](CC(C)C)NC(=O)[C@@H]([C@@H](O)c1ccccc1)N1CN(C)[C@@H](CC(C)C)C1=O (mixture of isomers) | <50 | <50 | <50 | <50 | <50 | <50 | <50 | <50 | <50 | <50 | <50 | 
8 | COC(=O)[C@H](Cc1ccccc1)NC(=O)[C@@H](NC(=O)[C@H](CC(C)C)N(C)C)[C@@H](Oc1ccc(C=O)cc1)c1ccccc1 (mixture of isomers) | <50 | <50 | <50 | <50 | <50 | <50 | <50 | <50 | <50 | <50 | <50 | Activity [2]: <50 µg; Activity (Escherichia coli [3]): <50 µg; Activity [5]: <50 µg; Activity (Kocuria rhizophila [6]): <50 µg; Activity (Klebsiella pneumoniae [9]): <50 µg; Activity (Staphylococcus aureus [12]): <50 µg
9 | COC(=O)[C@H](Cc1ccccc1)NC(=O)[C@H](NC(=O)[C@H](CC(C)C)N(C)C)[C@H](Oc1ccc(C=O)cc1)c1ccccc1 (mixture of isomers) | <50 | <50 | <50 | <50 | <50 | <50 | <50 | <50 | <50 | <50 | <50 | growth inhibition (GI) [13]: inactive; growth inhibition (GI) (Escherichia coli [3]): inactive; growth inhibition (GI) [5]: inactive; growth inhibition (GI) (Kocuria rhizophila [6]): inactive; growth inhibition (GI) (Klebsiella pneumoniae [9]): inactive; growth inhibition (GI) (Staphylococcus aureus [12]): inactive
10 | COC(=O)[C@H](CC(C)C)NC(=O)[C@H](NC(=O)[C@H](CC(C)C)NC(=O)OCc1ccccc1)[C@@H](O)c1ccccc1 (mixture of isomers) | <50 | <50 | <50 | <50 | <50 | <50 | <50 | <50 | <50 | <50 | <50 | 
11 | COC(=O)[C@H](Cc1ccccc1)NC(=O)[C@H](NC(=O)[C@H](CC(C)C)NC(=O)OCc1ccccc1)[C@@H](O)c1ccccc1 (mixture of isomers) | <50 | <50 | <50 | <50 | <50 | <50 | <50 | <50 | <50 | <50 | <50 | 

— ChEMBL document CHEMBL2407049, “Cyclopeptide alkaloids: stereochemistry and synthesis of the precursors of discarines C and D and myrianthine A” (2013)
